Laboratory results reported in ChEMBL document CHEMBL1811844, “Design, synthesis, and biological evaluation of triazolo-pyrimidine derivatives as novel inhibitors of hepatitis B virus surface antigen (HBsAg) secretion” (J Med Chem, 2011).

Key:
Hepatitis B virus [1] = assay: Antiviral activity against wild-type Hepatitis B virus infected in human HepG2 cells assessed as inhibition of HBsAg secretion by ELISA; format: functional, organism-based
Mus musculus [2] = assay: Acute toxicity in CL57BL/6 mouse assessed as effect on serum alkaline phosphatase level at 25 mg/kg, iv administered as single dose after 24 hrs; format: organism-based; set-up: dose 25 mg/kg, route intravenous; settings: in vivo
Summary of the method: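 Female C57BL/6 mice, four per group, randomized, each given one tail-vein injection of a 2 mg/mL solution in 1:1 NMP:Solutol HS15 diluted with saline; a vehicle-only group served as control. Serum was collected and run on an automated chemistry and electrolyte analyser.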

Mus musculus [3] = assay: Acute toxicity in CL57BL/6 mouse assessed as effect on hematocrit at 25 mg/kg, iv administered as single dose after 24 hrs; format: organism-based; set-up: dose 25 mg/kg, route intravenous; settings: in vivo
Summary of the method: (§1)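 Female C57BL/6 mice, four per group, randomized, each given one tail-vein injection of a 2 mg/mL solution in 1:1 NMP:Solutol HS15 diluted with saline; a vehicle-only group served as control. Mice were watched closely for the first hour and sacrificed at 24 h with necropsy. Whole blood was taken for complete blood counts on an automated haematology analyser.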

Mus musculus [4] = assay: Acute toxicity in CL57BL/6 mouse assessed as weight loss at 25 mg/kg, iv administered as single dose after 24 hrs; format: organism-based; set-up: dose 25 mg/kg, route intravenous; settings: in vivo
Summary of the method: (§2)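 Female C57BL/6 mice, four per group, randomised; single tail-vein bolus in NMP:Solutol HS15 (1:1) diluted with saline to 2 mg/mL, injected within 10 min of preparation; vehicle-only group. Close observation for the first hour; sacrifice and necropsy at 24 h. Whole-blood complete blood counts and serum chemistry, including total bilirubin and total protein, were measured.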

Mus musculus [5] = assay: Acute toxicity in CL57BL/6 mouse assessed as effect on red blood cells count at 25 mg/kg, iv administered as single dose after 24 hrs; format: organism-based; set-up: dose 25 mg/kg, route intravenous; settings: in vivo; summary of the method: as §1
[6] = Cytotoxicity against human HepG2(2.2.15) cells by MTT assay; format: cell-based
Mus musculus [7] = assay: Toxicity in HBV infected transgenic 1.3.32 mouse assessed as change in serum globulin level at 7.9 to 25 mg/kg, po qd for 14 days; format: organism-based; set-up: dose 7.9-25 mg/kg, route oral; settings: in vivo, 336 h
Summary of the method: (§3)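 HBV-transgenic mice (strain 1.3.32), 10 per group, randomised; oral gavage once daily for 14 days at 25 or 7.9 mg/kg in NMP:Solutol HS15/saline vehicle; vehicle-only group. Weighed before the first dose and after 3 days; observed one hour after each dose. Tail-vein blood taken before dosing, at day 7 and at day 14 necropsy, each 3 h post-dose, for serum chemistry.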

Mus musculus [8] = assay: Acute toxicity in CL57BL/6 mouse assessed as morbidity at 25 mg/kg, iv administered as single dose after 24 hrs; format: organism-based; set-up: dose 25 mg/kg, route intravenous; settings: in vivo; summary of the method: as §2
Mus musculus [9] = assay: Acute toxicity in CL57BL/6 mouse assessed as mortality at 25 mg/kg, iv administered as single dose after 24 hrs; format: organism-based; set-up: dose 25 mg/kg, route intravenous; settings: in vivo; summary of the method: as §2
Mus musculus [10] = assay: Acute toxicity in CL57BL/6 mouse assessed as effect on red cell distribution width at 25 mg/kg, iv administered as single dose after 24 hrs; format: organism-based; set-up: dose 25 mg/kg, route intravenous; settings: in vivo; summary of the method: as §1
Mus musculus [11] = assay: Acute toxicity in CL57BL/6 mouse assessed as effect on serum phosphorus level at 25 mg/kg, iv administered as single dose after 24 hrs; format: organism-based; set-up: dose 25 mg/kg, route intravenous; settings: in vivo
Summary of the method: as §1, with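 “watched” for “watched closely”, “Serum” for “Whole blood”, “collected and run” for “taken for complete blood counts”, “chemistry and electrolyte” for “haematology”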

Mus musculus [12] = assay: Toxicity in HBV infected transgenic 1.3.32 mouse assessed as change in serum alkaline phosphatase level at 7.9 to 25 mg/kg, po qd for 14 days; format: organism-based; set-up: dose 7.9-25 mg/kg, route oral; settings: in vivo, 336 h; summary of the method: as §3
Rattus norvegicus = assay: Cmax in fasted Sprague-Dawley rat plasma at 25 mg/kg, po after 6 hrs by LC/MS/MS analysis; format: ADME, organism-based; set-up: dose 25 mg/kg, route oral; settings: in vivo
Summary of the method: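 Male rats, 3 per treatment, fitted with jugular vein cannulae two days before dosing and fasted 12 h (water allowed). Compound given by gavage at 25 mg/kg, formulated at 2 mg/mL in 1:1 NMP:Solutol HS15 diluted with saline. Blood taken predose and at 5, 15, 30 min, 1, 3 and 6 h. Plasma quantified by LC/MS against an 8-point standard curve; Cmax calculated by standard methods.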

Mus musculus [13] = assay: Acute toxicity in CL57BL/6 mouse assessed as effect on mean corpuscular volume at 25 mg/kg, iv administered as single dose after 24 hrs; format: organism-based; set-up: dose 25 mg/kg, route intravenous; settings: in vivo; summary of the method: as §1
Mus musculus [14] = assay: Toxicity in HBV infected transgenic 1.3.32 mouse assessed as change in serum amylase level at 7.9 to 25 mg/kg, po qd for 14 days; format: organism-based; set-up: dose 7.9-25 mg/kg, route oral; settings: in vivo, 336 h; summary of the method: as §3
Hepatitis B virus [15] = assay: Antiviral activity against entecavir-resistant Hepatitis B virus harboring polymerase L528M, M552V, T532G and S550I mutant in human HepG2 cells assessed as inhibition of HBsAg secretion by ELISA; format: functional, organism-based
Mus musculus [16] = assay: Acute toxicity in CL57BL/6 mouse assessed as increase in lymphocytes count at 25 mg/kg, iv administered as single dose after 24 hrs; format: organism-based; set-up: dose 25 mg/kg, route intravenous; settings: in vivo; summary of the method: as §2
Mus musculus [17] = assay: Acute toxicity in CL57BL/6 mouse assessed as reduction in neutrophils count at 25 mg/kg, iv administered as single dose after 24 hrs; format: organism-based; set-up: dose 25 mg/kg, route intravenous; settings: in vivo; summary of the method: as §2
Mus musculus [18] = assay: Toxicity in HBV infected transgenic 1.3.32 mouse assessed as mortality at 7.9 to 25 mg/kg, po qd for 14 days; format: organism-based; set-up: dose 7.9-25 mg/kg, route oral; settings: in vivo, 336 h; summary of the method: as §3
Mus musculus [19] = assay: Toxicity in HBV infected transgenic 1.3.32 mouse assessed as change in serum creatinine level at 7.9 to 25 mg/kg, po qd for 14 days; format: organism-based; set-up: dose 7.9-25 mg/kg, route oral; settings: in vivo, 336 h; summary of the method: as §3
Mus musculus [20] = assay: Acute toxicity in CL57BL/6 mouse assessed as effect on serum K+ level at 25 mg/kg, iv administered as single dose after 24 hrs; format: organism-based; set-up: dose 25 mg/kg, route intravenous; settings: in vivo
Summary of the method: as §1, with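 “watched” for “watched closely”, “Serum” for “Whole blood”, “collected and run” for “taken for complete blood counts”, “chemistry and electrolyte” for “haematology”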

Mus musculus [21] = assay: Acute toxicity in CL57BL/6 mouse assessed as effect on serum globulin level at 25 mg/kg, iv administered as single dose after 24 hrs; format: organism-based; set-up: dose 25 mg/kg, route intravenous; settings: in vivo
Summary of the method: as §1, with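 “watched” for “watched closely”, “Serum” for “Whole blood”, “collected and run” for “taken for complete blood counts”, “chemistry and electrolyte” for “haematology”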

Mus musculus [22] = assay: Acute toxicity in CL57BL/6 mouse assessed as effect on serum Ca2+ level at 25 mg/kg, iv administered as single dose after 24 hrs; format: organism-based; set-up: dose 25 mg/kg, route intravenous; settings: in vivo
Summary of the method: as §1, with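 “watched” for “watched closely”, “Serum” for “Whole blood”, “collected and run” for “taken for complete blood counts”, “chemistry and electrolyte” for “haematology”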

Mus musculus [23] = assay: Acute toxicity in CL57BL/6 mouse assessed as effect on serum albumin level at 25 mg/kg, iv administered as single dose after 24 hrs; format: organism-based; set-up: dose 25 mg/kg, route intravenous; settings: in vivo
Summary of the method: as §1, with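 “watched” for “watched closely”, “Serum” for “Whole blood”, “collected and run” for “taken for complete blood counts”, “chemistry and electrolyte” for “haematology”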

Mus musculus [24] = assay: Acute toxicity in CL57BL/6 mouse assessed as effect on basophils percent at 25 mg/kg, iv administered as single dose after 24 hrs; format: organism-based; set-up: dose 25 mg/kg, route intravenous; settings: in vivo; summary of the method: as §1
Mus musculus [25] = assay: Acute toxicity in CL57BL/6 mouse assessed as effect on hemoglobin at 25 mg/kg, iv administered as single dose after 24 hrs; format: organism-based; set-up: dose 25 mg/kg, route intravenous; settings: in vivo; summary of the method: as §1
Hepatitis B virus [26] = assay: Antiviral activity against adefovir-resistant Hepatitis B virus harboring polymerase N584T mutant in human HepG2 cells assessed as inhibition of HBsAg secretion by ELISA; format: functional, organism-based
Mus musculus [27] = assay: Acute toxicity in CL57BL/6 mouse assessed as effect on serum blood urea nitrogen level at 25 mg/kg, iv administered as single dose after 24 hrs; format: organism-based; set-up: dose 25 mg/kg, route intravenous; settings: in vivo
Summary of the method: as §1, with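 “watched” for “watched closely”, “Serum” for “Whole blood”, “collected and run” for “taken for complete blood counts”, “chemistry and electrolyte” for “haematology”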

Mus musculus [28] = assay: Acute toxicity in CL57BL/6 mouse assessed as reduction in platelets count at 25 mg/kg, iv administered as single dose after 24 hrs; format: organism-based; set-up: dose 25 mg/kg, route intravenous; settings: in vivo; summary of the method: as §2
Mus musculus [29] = assay: Toxicity in HBV infected transgenic 1.3.32 mouse assessed as change in serum albumin level at 7.9 to 25 mg/kg, po qd for 14 days; format: organism-based; set-up: dose 7.9-25 mg/kg, route oral; settings: in vivo, 336 h; summary of the method: as §3
Mus musculus [30] = assay: Toxicity in HBV infected transgenic 1.3.32 mouse assessed as elevation in serum Na+ level at 7.9 to 25 mg/kg, po qd for 14 days; format: organism-based; set-up: dose 7.9-25 mg/kg, route oral; settings: in vivo, 336 h; summary of the method: as §3

Fc1cccc(Cl)c1C1CC(c2ccc(Cl)cc2)Nc2ncnn21 (racemic)
EC50 (Hepatitis B virus [1]): 8.4 µM | Activity (Mus musculus [2]): Non-toxic | Activity (Mus musculus [3]): Non-toxic | Activity (Mus musculus [4]): Non-toxic | Activity (Mus musculus [5]): Non-toxic | CC50 [6]: > 50 µM | Activity (Mus musculus [7]): Non-toxic | Activity (Mus musculus [8]): Non-toxic | Activity (Mus musculus [9]): Non-toxic | Activity (Mus musculus [10]): Non-toxic | Activity (Mus musculus [11]): Non-toxic | Activity (Mus musculus [12]): Non-toxic | Cmax (Rattus norvegicus): 2437 ng/mL | Activity (Mus musculus [13]): Non-toxic | Activity (Mus musculus [14]): Non-toxic | EC50 (Hepatitis B virus [15]): 8.3 µM | Activity (Mus musculus [16]): Toxic | Activity (Mus musculus [17]): Toxic | Activity (Mus musculus [18]): Non-toxic | Activity (Mus musculus [19]): Non-toxic | Activity (Mus musculus [20]): Non-toxic | Activity (Mus musculus [21]): Non-toxic | Activity (Mus musculus [22]): Non-toxic | Activity (Mus musculus [23]): Non-toxic | Activity (Mus musculus [24]): Non-toxic | Activity (Mus musculus [25]): Non-toxic | EC50 (Hepatitis B virus [26]): 5.6 µM | Activity (Mus musculus [27]): Non-toxic | Activity (Mus musculus [28]): Toxic | Activity (Mus musculus [29]): Non-toxic | Activity (Mus musculus [30]): Toxic
